Data published in ChEMBL document CHEMBL3227978, “Azetidine derivatives of tricyclic antidepressant agents” (J Med Chem, 1979).

Tests used:
Mus musculus [1] = test: Antidepressant activity in po dosed ICEM:CET (SPF Caw) mouse assessed as antagonism of reserpine-induced hypothermia administered via gavage 30 mins before reserpine challenge measured 4 hrs after reserpine treatment; assay type: functional
Summary of the method: (§1)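 Groups of ten male mice (18-22 g), fasted 9 h with water until 2 h pre-test. Oral gavage in 0.5% Methocel at doses below the 25 mg/kg screen, 30 min before reserpine 2.5 mg/kg ip. Blepharospasm scored blind at 1 h, rectal temperature at 4 h. ED50 estimated by eye-fit linear plots on semilogarithmic paper.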

Mus musculus [2] = test: Anticonvulsant activity in po dosed ICEM:CET (SPF Caw) mouse assessed as antagonism of pentylenetetrazole-induced flexor-extensor tonic convulsions administered via gavage 30 mins before pentylenetetrazole challenge; assay type: functional
Summary of the method: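 Male mice, 18-22 g, dosed orally by gavage in 0.5% Methocel (0.1 mL/10 g), starting at a 50 mg/kg screening dose, then graded doses. Pentylenetetrazole 130 mg/kg ip given 30 min later. Ten mice per dose and for controls. Dose preventing flexor-extensor tonic convulsions in 50% of animals read from dose-response curves (ED50).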

Mus musculus [3] = test: Antidepressant activity in po dosed ICEM:CET (SPF Caw) mouse assessed as antagonism of reserpine-induced blepharospasm administered via gavage 30 mins before reserpine challenge measured 1 hr after reserpine treatment; assay type: functional; conditions: Mus musculus, ICEM:CET(SPF Caw), po; read-out: ED50; summary of the method: as §1
[4] = Orientative acute toxicity in po dosed ICEM:CET (SPF Caw) mouse administered via gavage measured for 60 mins after drug dosing by Irwin's test; assay type: organism-based; conditions: ICEM:CET (SPF Caw), in vivo
Summary of the method: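 Male ICEM:CET (SPF Caw) mice, 18-22 g. Oral gavage, suspended or dissolved in 0.5% Methocel at 0.1 mL/10 g body weight. Doses of at least 25, 50, 100, 200, 400 and 800 mg/kg, four animals per dose. Animals were observed closely for 60 min after dosing during Irwin's symptomatologic test, and an approximate LD50 was estimated.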

[5] = Mus musculus, ICEM:CET(SPF Caw), po, read-out: ED50

| SMILES | ED50 (Mus musculus [1]; [5]) [mg/kg] | ED50 (Mus musculus [2]; [5]) [mg/kg] | ED50 (Mus musculus [3]) [mg/kg] | LD50 at 1 h [4] [mg/kg] | ED50 (Mus musculus [1]) [mg/kg] | ED50 (Mus musculus [2]) [mg/kg] |
| --- | --- | --- | --- | --- | --- | --- |
| CNC1CN(C2c3ccccc3CCc3ccc(Cl)cc32)C1 (configuration not stated) | > 25 | 27.9 | > 25 | 400 |  |  |
| COc1ccc2c(c1)C(N1CC(N(C)C)C1)c1ccccc1CO2 (configuration not stated) | > 25 | > 50 | > 25 | 400 |  |  |
| CNC1CN(C2c3ccccc3COc3ccccc32)C1 (configuration not stated) | 15 | 21.5 | 2.6 | 200 |  |  |
| CNC1CN(C2c3ccccc3COc3ccccc32)C1.O=C(O)/C=C/C(=O)O (single isomer, unassigned; (+)) |  |  | 1 | 200 | 4.9 | 14 |
| CNC1CN(C2c3ccccc3C=Cc3ccccc32)C1 | > 25 | > 50 | > 25 | 200 |  |  |
| CN(C)C1CN(C2c3ccccc3CCc3ccccc32)C1 | 12.5 | 21.5 | 7 | 400 |  |  |
| CNC1CN(C2c3ccccc3COc3ccc(OC)cc32)C1 (configuration not stated) | > 25 | 45.8 | > 25 | 200 |  |  |
| CNC1CN(C2c3ccccc3CCc3ccccc32)C1 | 7.3 | 13.4 | 2.9 | 400 |  |  |
| CN(C)CCC=C1c2ccccc2CCc2ccccc21.Cl [AMITRIPTYLINE HYDROCHLORIDE] | 6.6 | 8 | 1.3 | 100 |  |  |
| CN(C)C1CN(C2c3ccccc3CCc3ccc(Cl)cc32)C1 (configuration not stated) | 8.6 | 29.9 | 12.5 | 400 |  |  |
| C#CCN(CC#C)C1CN(C2c3ccccc3CCc3ccccc32)C1 | 21 | 38 | > 25 | > 800 |  |  |
| NCC1CN(C2c3ccccc3CCc3ccccc32)C1 | > 25 | > 50 | > 25 | 400 |  |  |
| CN(C)CCCN1c2ccccc2CCc2ccccc21.Cl [IMIPRAMINE HYDROCHLORIDE] | 12.3 | 19.4 | 1.6 | 200 |  |  |
| OCCN1CCN(C2CN(C3c4ccccc4CCc4ccccc43)C2)CC1 | > 25 | 31 | > 25 | 400 |  |  |
| C#CC(C)(C)NC1CN(C2c3ccccc3CCc3ccccc32)C1 | > 25 | 19.6 | 9 | > 800 |  |  |
| CN(C(N)=O)C1CN(C2c3ccccc3CCc3ccccc32)C1 | 12.5 | > 12.5 | > 12.5 | 400 |  |  |
| CN(CC(=O)c1ccccc1)C1CN(C2c3ccccc3CCc3ccccc32)C1 | > 25 | 46.8 | 15 | > 800 |  |  |
| CNC1CN(C2CCCCc3ccccc32)C1 (configuration not stated) | > 25 | 48 | > 25 | 400 |  |  |
| CNC1CN(C2c3ccccc3COc3ccc(Cl)cc32)C1 (configuration not stated) | > 25 | 15.4 | > 25 | 100 |  |  |
| CNC1(c2ccccc2)CN(C2c3ccccc3CCc3ccccc32)C1 | > 25 | > 50 | > 25 | > 400 |  |  |
| CCNC1CN(C2c3ccccc3COc3ccccc32)C1 (configuration not stated) | 22.2 | 25.3 | 4.8 | 200 |  |  |
| c1ccc2c(c1)CCc1ccccc1C2N1CC(N2CCOCC2)C1 | > 25 | 46.9 | 17 | > 800 |  |  |
| CN(C)C1CN(C2c3ccccc3C3(CC3)c3ccccc32)C1 | 16.5 | 24.3 | 7.2 | 200 |  |  |
| c1ccc2c(c1)CCc1ccccc1C2N1CC(NC2CCCCC2)C1 | > 25 | > 50 | > 25 | 400 |  |  |
| CN(C)C1CN(C2c3ccccc3CSc3ccc(Cl)cc32)C1 (configuration not stated) | > 25 | 50 | > 25 | 400 |  |  |
| CN(C)C1CN(C2c3ccccc3COc3ccccc32)C1 (configuration not stated) | 23 | 28.5 | 5.6 | 100 |  |  |
| CC(C)(C)NC1CN(C2c3ccccc3CCc3ccccc32)C1 | > 25 | 28.7 | > 25 | 400 |  |  |
| CNC1CN(C2c3ccccc3CSc3ccc(Cl)cc32)C1 (configuration not stated) | > 25 | > 50 | > 25 | 400 |  |  |
